# Compound activity deposited in PubChem BioAssay by Sanford-Burnham Center for Chemical Genomics.
# Sampled rows, rich in hits. Any-hit rate of the full collection: about 2.3%.
# MT1-MMP act inh: blocks activation of human MT1-MMP; HT1080 RFP-PRO-GFP cells, GFP/RFP ratio fluorescence, overnight; percent of plate control window, DMSO zero; AID 651647; GFP/RFP ratio change, % at 20 µM; hit rate 0.061% among 360,000; P50281;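 active = GFP/RFP ratio change of at least 30% with cell ATP level not reduced by more than half and red fluorescence within 50% of control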
#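 Assay system: HT1080 cells carrying an RFP-PRO-GFP reporter | Dosing: Single dose of 20 µM compound, 1% DMSO final | Incubation: Cells overnight before dosing, compound overnight, 37 °C, 5% CO2 | Evaluation: GFP/RFP fluorescence ratio | Control set: DMSO and RFP-L50D-GFP cell wells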
# CSN inh: CSN deneddylation inhibition. Purified CSN, SCF-Nedd8-OG deneddylation, fluorescence polarization. inhibition, % at 12.5 µM. hit rate 0.38% among 360,000;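 active = pattern-corrected inhibition above about 35%, with an unprinted fluorescence ratio check between 0.5 and 1.5, limit read from the data, passing the limit was not always enough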
#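 Schedule: reaction 90 min, room temperature / Assay system: HEK293T-derived human Csn5 enzyme / Input: Csn5 at 0.24 nM final / Measure: inhibition of Csn5 cleavage, % / Control set: substrate-only high control, full reaction low control / Technique: fluorescence polarization of the substrate / Buffer or medium: Tris/NaCl/DTT buffer, pH 7.5 / Reagent: SCFSkp2-Nedd8OG substrate at 10 nM final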
# SUMO1 PPI mod: modulators of human SUMO1-mediated protein-protein interactions. hit rate 0.33% among 360,000. P63165. inhibition, % at 20 µM. SUMO1 binding to a labelled peptide, TR-FRET, 1 h; in the data active = inhibition above about 37%
# SKN-1 inh: blocks SKN-1 activity in C. elegans | C. elegans VP596 Pgst-4::GFP/RFP ratio, acrylamide-induced, 24 h | inhibition, % at 21.8 µM | hit rate 0.49% among 360,000 | AID 624304;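 active = interference check ratio from 0.5 to 1.5 plus GFP to RFP signal ratio inhibition reaching or exceeding a fixed threshold, cut at about 30% in these data, passing the limit was not always enough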
# Rpn11 block: inhibitors of human proteasome Rpn11 | O00487 | human 26S proteasome, Ub4-pepOG fluorescence polarization; 20S core pre-blocked with epoxomicin | inhibition, % at 20 µM | hit rate 0.59% among 360,000 | AID 588493;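 active = inhibition at 20 µM, scaled to each plate's controls, above about 33%, limit read from the data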
# DNMT1 block: inhibitors of human DNMT1; P26358; DNMT1 molecular beacon, Hinp1I cleavage, fluorescence; inhibition (reported as % activation of signal), % at 10 µM; hit rate 0.83% among 360,000; AID 588458; in the data active = inhibition above about 50%
# Beacon interf DR: beacon fluorescence artifact, dose response counter-screen; AID 602382; shares compounds with DNMT1 block; IC50, µM; molecular beacon fluorescence, spectral interference counter-screen; 200 tested, under 10 active; call rule not given here
# DNMT1 inh conf: DNMT1 inhibition confirmation, single concentration | inhibition, % at 10 µM | DNMT1 molecular beacon HinP1I cleavage, fluorescence | hit rate 8% among 2,300 | AID 602385 | shares compounds with DNMT1 block;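 active = average inhibition of at least 30% in the single-concentration confirmation test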
# DNMT1 interf: shows spectral interference in the DNMT1 beacon assay | shares compounds with DNMT1 block | DNMT1 molecular beacon spectral interference counterscreen, fluorescence 485/520 | activation (fluorescence interference), % at 10 µM | hit rate 1% among 2,300 | AID 602387;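 active = activation of at least 30% at 10 µM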;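 also: DNMT1 catalytic domain with a HinP1I cleavage step and a FAM/dabcyl DNA beacon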
# Hits are given with their value; - = inactive; . = no result shown; ! = repeats disagree.
SMILES,MT1-MMP act inh,CSN inh,SUMO1 PPI mod,SKN-1 inh,Rpn11 block,DNMT1 block,DNMT1 inh conf,DNMT1 interf,others
CCOC(=O)C1(C)CCCN(C(=O)c2ccc3c(c2)CCO3)C1 (stereo not drawn),-,-,-,-,-,-,.,.,
Cc1ccc(NC(=O)c2ccc(-n3cccn3)c([N+](=O)[O-])c2)cc1,-,-,-,-,-,-,.,.,
COc1cc(OC)cc(-c2c(-c3cccs3)c3cc(-c4ccc(C(N)=O)cc4)ccc3n2C)c1,-,-,-,-,-,54,-,-,
CCCN1CCN(CCCNC(=O)c2cc3c(=O)n(C)c4ccccc4c3n2C)CC1,-,-,-,-,-,-,.,.,
CCCC(=O)Nc1ccc(Cl)c(NC(=S)NC(=O)c2cc3ccccc3o2)c1,-,-,-,-,-,55.7,-,-,
O=c1c2ccccc2nc2sc(Nc3ccc(F)cc3)nn12,-,-,-,-,-,-,-,-,
CCOC(=O)c1c(C)[nH]c(C(=O)OCC(=O)N2CCc3ccccc32)c1C,-,-,-,-,-,62,-,-,
CSCCC(C(=O)Nc1c(C)cccc1C)n1c(-c2cnc(C)cn2)nc2ccccc21 (stereo not drawn),-,-,-,-,.,.,.,.,
CC(c1ccccc1)C1CC(=O)N(c2ccc(C(=O)O)cc2)C1=O (stereo not drawn),-,-,-,-,-,-,.,.,
O=C(CN1C(=O)NC2(CCCC2)C1=O)OCc1cc(=O)n2cc(Br)ccc2n1,-,-,-,-,-,58,-,-,
O=C(COc1cc(O)c2c(=O)cc(-c3ccccc3)oc2c1)c1ccc(F)cc1,-,-,-,-,-,54,-,-,
O=C(C=C1SCCS1)/C=C/c1ccco1,-,-,-,-,-,87.8,-,-,
NS(=O)(=O)c1ccc(N=C2C(=O)Nc3ccccc32)cc1,-,-,-,-,-,-,.,.,
COC(=O)C[C@@H]1CC[C@@H](NC(=O)C2CCC2)[C@@H](CO)O1,.,-,-,-,.,.,.,.,
CCN(CC)CCOC(=O)c1ccc(N/C=C(/C#N)c2nc(-c3cccc(OC)c3)cs2)cc1,-,-,-,-,-,-,.,.,
CC(C)COC(=O)N1CCCCC1c1cc(C(=O)NC(C)C)no1 (stereo not drawn),-,-,-,-,-,-,.,.,
COc1ccccc1NS(=O)(=O)c1cc2c3c(c1)CCN3C(=O)CC2,-,-,-,-,-,84,-,-,
O=C(CNC(=O)c1ccccc1)OCc1cccc([N+](=O)[O-])c1,-,-,-,-,-,-,.,.,
CN1/C(=C/C(=S)NC(=O)C2(C)CC2(Cl)Cl)C(C)(C)c2ccccc21 (stereo not drawn),-,-,-,-,-,-,.,.,
O=C(NC1CCC(CC2CCC(NC(=O)C(Cl)Cl)CC2)CC1)C(Cl)Cl (stereo not drawn),-,-,-,-,-,63,-,-,
Cc1nc(SCc2nc3ccc(Cl)cc3[nH]2)c2oc3ccccc3c2n1,-,-,-,-,-,-,.,.,
Cc1ccccc1-c1csc(C(O)c2ccccc2)n1 (stereo not drawn),-,-,-,-,-,-,.,.,
O=C(NCc1ccco1)c1c2c(nc3ccccc13)CCC2,-,-,-,-,-,84,-,-,
O=C(Nc1ccc(Cl)c(Cl)c1)N[C@@H]1CC[C@@H](CCn2cc(C3CCCCC3)nn2)O[C@@H]1CO,-,-,-,-,.,.,.,.,
COc1cccc(=O)c2c(C)n(-c3ccc(C(=O)O)cc3)c(C)c12,.,-,-,-,-,63,-,-,
SMILES,MT1-MMP act inh,CSN inh,SUMO1 PPI mod,SKN-1 inh,Rpn11 block,DNMT1 block,DNMT1 inh conf,DNMT1 interf,others
COc1ccc(S(=O)(=O)N2CCOCC2)cc1NC(=O)c1cc(C)oc1C,-,-,-,-,-,65,-,-,
O=C1C=CC(=NN=C(c2ccccc2)c2ccccc2)C=C1,-,-,-,-,-,-,.,.,
CN(Cc1ccccc1)C(=O)Cn1nnc(-c2ccccc2)c1COc1ccc2ccccc2c1,-,-,-,-,-,-,.,.,
O=C(Nc1ccc2oc(=O)ccc2c1)c1ccc(-c2cccc(Cl)c2)o1,-,-,-,-,-,91,-,-,
O=C(/C=C/Nc1cccc(F)c1)c1ccco1,-,-,-,-,-,-,.,.,
O=C(CCS(=O)(=O)c1ccc(Cl)cc1)Nc1ccccc1Br,-,-,-,-,-,-,.,.,
COc1ccc(N/C=C\C(=O)c2ccc3c(c2)OCO3)cc1,-,-,-,-,-,-,.,.,
CCOC(=O)c1c(C)[nH]c(C(=O)OCC(=O)Nc2ccc(OCC)cc2)c1C,-,-,-,-,-,69,-,-,
O=C(NCc1ccc2c(c1)OCO2)C1CCN(C(=O)Nc2ccc(Cl)cc2)CC1,-,-,-,-,-,75,-,-,
NS(=O)(=O)c1ccc(N2N=C(c3ccccc3)CC2c2ccccc2Br)cc1 (stereo not drawn),-,-,-,-,-,-,.,.,
CC(=O)N1C[C@H]2CON(C)[C@H]2C[C@H]1c1ccccc1Br,-,-,-,-,-,-,.,.,
CCc1nc2ccc(C(=O)Nc3ccc(Cl)c(Cl)c3)cn2c1N(C)Cc1ccc(OC)cc1,-,-,-,-,-,-,.,.,
Cc1sc2nc(CSC(C)C(=O)Nc3ccccn3)[nH]c(=O)c2c1C (stereo not drawn),-,-,-,-,-,-,.,.,
CC(=O)c1oc2ccccc2c1NC(=O)COC(=O)c1ccc(-n2nc(C)cc2C)cc1,-,-,-,-,-,54,-,-,
CCOc1ccc(Br)cc1C(=O)Nc1ccc(C(=O)NCC(C)C)cc1,-,-,-,-,-,62.6,-,-,
COc1ccc2[nH]c(=O)cc(C(=O)O)c2c1,-,-,-,-,-,58,-,-,
Cc1ccc(-n2c(SCC(=O)NCc3ccco3)nnc2-c2cccnc2)cc1,-,-,-,-,-,-,.,.,
CCCCn1nnnc1C(c1cc2ccccc2o1)N(C)Cc1ccccc1 (stereo not drawn),-,-,-,-,.,.,.,.,
C=CCOc1ccc(C=NNc2ccc(S(=O)(=O)Nc3ccccc3C(=O)O)cc2[N+](=O)[O-])cc1OC,-,-,69.2,-,-,90.0,110.2,-,Beacon interf DR=-
COc1ccc(OC)c(N(CCN2C(=O)c3ccccc3C2=O)C(=O)CCl)c1,-,-,-,-,-,-,.,.,
COc1ccccc1CCc1nnc(N)s1,-,-,-,-,-,81,-,-,
